According to ChEMBL document CHEMBL5223076, “Optimization of kinetic stabilizers of tetrameric transthyretin: A prospective ligand efficiency-guided approach” (Bioorg Med Chem, 2020):

Experiments:
[1] = Inhibition of acid-induced fibrillogenesis of human Transthyretin Y78F mutant expressed in Escherichia coli BL21 (DE3) cells assessed as inhibition of fibril formation incubated for 30 mins by kinetic turbidimetric assay
How it was run: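 TTR-Y78F in 20 mM K phosphate, 100 mM KCl, 1 mM EDTA, pH 7.6, preincubated with inhibitor 0–40 μM (final 5% DMSO) 30 min at 37 °C with shaking. Acidified with 400 mM KAcO/100 mM KCl/1 mM EDTA pH 4.2 to final 0.4 mg/mL TTR. A340 read at 1-min intervals for 1.5 h at 37 °C. Initial rates fitted to v0 = A + B·e^(−C[I]) to give IC50.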

[2] = organism: Homo sapiens; assay: Inhibition of acid-induced fibrillogenesis of human Transthyretin Y78F mutant expressed in Escherichia coli BL21 (DE3) cells assessed as reduction in fibril formation at 40 uM incubated for 30 mins by kinetic turbidimetric assay relative to control
How it was run: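 TTR-Y78F (final 0.4 mg/mL) preincubated 30 min at 37 °C with ligand up to 40 μM in 5% DMSO at pH 7.6. Aggregation triggered by pH 4.2 acetate buffer, then A340 followed for 1.5 h at 37 °C. From the exponential fit of initial rate versus concentration, RA% is the reduction in initial rate at high inhibitor concentration relative to no inhibitor.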

Compound	IC50 [1] [µM]	inhibition [2] [%]
COC(=O)CCNC(=O)c1cc(-c2c(F)cc(F)cc2Cl)cc(I)c1O	3.7	90
CCOc1cc(F)ccc1-c1cc(I)c(O)c(C(=O)O)c1	5.1	91.1
O=C(O)c1cc(-c2ccc(Cl)cc2F)ccc1O	21.7	77.3
O=C(O)c1cc(-c2c(F)cc(F)cc2Cl)cc(I)c1O	4.6	91
COc1cc(F)ccc1-c1cc(I)c(O)c(C(=O)O)c1	5.3	90.3
O=C(O)c1cc(-c2ccc(Cl)cc2F)cc(I)c1O	3.9	88.5
O=C(O)c1cc(-c2c(F)cc(F)cc2Cl)ccc1O	7.2	89.1
CCOc1cc(F)ccc1-c1cc(Br)c(O)c(C(=O)O)c1	4.3	89.9
O=C(O)c1cc(-c2ccc(F)cc2C(F)(F)F)ccc1O	23.1	60.4
COc1cc(F)ccc1-c1ccc(O)c(C(=O)O)c1	6	87.8
O=C(O)c1cc(-c2ccc(F)cc2F)cc(I)c1O	4.2	94
O=C(O)c1cc(-c2c(F)cc(F)cc2Cl)cc(Br)c1O	3.6	89
O=C(O)c1cc(-c2ccc(F)cc2C(F)(F)F)cc(I)c1O	7.2	87
COc1cc(F)ccc1-c1cc(Br)c(O)c(C(=O)O)c1	5.2	95.5
CCOc1cc(F)ccc1-c1ccc(O)c(C(=O)O)c1	6.1	88.8
COC(=O)[C@@H](C)NC(=O)c1cc(-c2c(F)cc(F)cc2Cl)cc(I)c1O	6	89
